Screening data as filed in PubChem.
CAL PDZ FP-1 = inhibitors of human CAL PDZ peptide binding; purified CAL PDZ, TMR-peptide fluorescence polarization, 1 h; AID 504414; Q9HD26; hit rate 0.02% among 330,000; inhibition, % at 20 µM;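 active means highest replicate inhibition of at least 40%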
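System: purified tagged CAL PDZ domain construct (CerCALP). Schedule: 1 h incubation at room temperature before polarization reading. Medium: 25 mM sodium phosphate pH 7.4, 150 mM NaCl, TCEP, IgG, Thesit. Read-out: percent inhibition from loss of millipolarization. Measured by: FP readout, S and P plane fluorescence. Probe or stimulus: fluorescent TMR peptide probe.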
Arr AP2 block = inhibitors of human beta-arrestin and AP2 interaction. FITC-arrestin peptide / GST-AP2 beads, flow cytometry; AP2 beta2 appendage carries R879A mutation. inhibition, % at 10 µM. hit rate 0.31% among 340,000;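 active means inhibition above a set limit, near 3 SD of compounds lacking own fluorescence, cut at about 54% in these data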
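System: GST-AP2 R879A glutathione beads | Also added: FITC-arrestin peptide, 50 nM | Times: 12 min plus 1 h, RT | Signal: Bead flow cytometry, FITC channel | Buffer or medium: PBS with 0.05% Tween 20 and 0.1% BSA | Read-out basis: Percent drop in bead-associated FITC signal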
Tn7 DDE FP = inhibitors of Tn7 peptide binding to human fibrin DD(E); P02675; FP displacement of FITC-Tn7 peptide from fibrin DD(E); 0% = median of compound wells per plate; inhibition, % at 8.3 µM; hit rate 0.13% among 370,000; AID 720508;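 active means inhibition above the mean of compounds falling within the control limits plus 3 SD of them, cut at about 14% in these data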
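system = human fibrin DD(E) protein | quantity = DD(E) 2 µM final | medium = Tris/NaCl/CaCl2 buffer, pH 7.8 | also added = labelled Tn7 tracer, 0.1 µM | compound dosing = single point at 8.3 µM | timing = compound with protein 10 min, then 3 h after probe, room temperature | signal = FP measurement | benchmarks = Aha-Tn7 high control | repeats = one replicate per compound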
CAL PDZ FP-2 = blocks peptide binding to the human CAL PDZ domain. Q9HD26. purified CAL PDZ, TMR-peptide fluorescence polarization, 1 h. inhibition, % at 24.9 µM. hit rate 0.92% among 300,000;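 active means mean inhibition of at least 30% with at least half of replicates also reaching 30%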
DDE Tn6 FP inh = disrupts Tn6 cyclic peptide binding to fibrin D-Dimer-E complex. Fibrin DD(E) TRITC-Tn6 fluorescence polarization displacement. inhibition, % at 8.3 µM. hit rate 0.21% among 370,000;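 active means inhibition above a per-campaign cutoff: mean of compounds within control limits plus 3 SD, cut at about 15% in these data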
Arr-AP2 CP1 = human beta-arrestin and AP2 interaction inhibition, cherry pick; GST-AP2 beads, FITC arrestin peptide binding, flow cytometry; GST-fused beta2-adaptin appendage, R879A mutant; shares compounds with Arr AP2 block; hit rate 2% among 1,300; inhibition, % at 10 µM;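 active means inhibition above a set limit, roughly 3 SD of non-fluorescent compound noise, cut at about 38% in these data; inactive means inhibition at or below that limit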;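 further: loss of bead fluorescence from 50 nM FITC arrestin peptide bound to appendage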
Target sequence (P63010 whole entry, looked up, the tested form may be a part, one chain of several): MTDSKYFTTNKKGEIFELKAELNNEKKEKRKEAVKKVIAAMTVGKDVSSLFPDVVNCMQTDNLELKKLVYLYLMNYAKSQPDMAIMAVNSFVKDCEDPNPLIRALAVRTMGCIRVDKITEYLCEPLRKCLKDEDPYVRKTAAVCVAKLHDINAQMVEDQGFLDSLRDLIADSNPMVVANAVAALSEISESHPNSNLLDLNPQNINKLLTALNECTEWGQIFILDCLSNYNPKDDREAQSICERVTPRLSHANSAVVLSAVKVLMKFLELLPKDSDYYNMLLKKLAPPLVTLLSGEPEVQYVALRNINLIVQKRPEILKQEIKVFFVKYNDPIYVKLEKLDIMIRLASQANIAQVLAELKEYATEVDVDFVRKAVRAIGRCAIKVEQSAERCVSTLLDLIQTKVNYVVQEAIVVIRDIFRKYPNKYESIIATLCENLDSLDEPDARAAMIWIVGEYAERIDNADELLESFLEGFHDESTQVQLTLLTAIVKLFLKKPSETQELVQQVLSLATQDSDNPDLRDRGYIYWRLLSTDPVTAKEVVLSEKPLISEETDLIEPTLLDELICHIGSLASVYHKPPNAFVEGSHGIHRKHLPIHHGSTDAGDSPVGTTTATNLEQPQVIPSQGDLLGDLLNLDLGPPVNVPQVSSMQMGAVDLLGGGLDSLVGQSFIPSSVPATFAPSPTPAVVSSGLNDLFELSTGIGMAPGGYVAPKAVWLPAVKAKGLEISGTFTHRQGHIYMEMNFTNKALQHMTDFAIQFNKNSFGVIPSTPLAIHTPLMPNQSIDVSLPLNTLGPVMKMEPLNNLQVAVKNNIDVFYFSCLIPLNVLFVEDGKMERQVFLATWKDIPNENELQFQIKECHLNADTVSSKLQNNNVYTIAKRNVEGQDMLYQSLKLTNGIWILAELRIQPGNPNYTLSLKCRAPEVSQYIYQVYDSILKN
GST GSH counter = disrupts GST binding to glutathione beads, arrestin-AP2 artifact. inhibition, % at 10 µM. GST-fluorescein binding to GSH beads, fluorescence, counter-screen. hit rate 2% among 1,300. shares compounds with Arr AP2 block;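 active means inhibition above 50%, about 3 SD of the inhibition seen with non-fluorescent compounds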;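 further: fluorescein maleimide labelled GST captured on 4 micron glutathione beads; higher means more loss of bead fluorescence from quenching or blocked binding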
Numbers stand for hits; i = inactive; nt = no result given. An excerpt weighted towards active compounds, which were near 1.4% of everything screened.

SMILES	CAL PDZ FP-1	Arr AP2 block	Tn7 DDE FP	CAL PDZ FP-2	DDE Tn6 FP inh	Arr-AP2 CP1	GST GSH counter
CCOc1ccc(C(C)=O)cc1N1C(=O)C2C3C=CC(O3)C2C1=O (stereo not given)	i	78	nt	i	nt	i	i
CCN(C(=O)COC(=O)Cc1c[nH]c2ccccc12)c1c(N)n(Cc2ccccc2)c(=O)[nH]c1=O	i	70.7	i	i	i	i	i
O=C(NCCc1ccccc1)C1CCC(=O)N(Cc2cccc(C(F)(F)F)c2)C1 (stereo not given)	i	i	i	i	i	i	i
O=[N+]([O-])c1ccc(NS(=O)(=O)c2cccc3cccnc23)cc1	i	55.4	i	i	i	i	i
COC(=O)[C@H](C(C)C)N(Cc1cn(Cc2ccccc2)nn1)S(=O)(=O)c1ccccc1Br	nt	nt	i	nt	i	nt	nt
COc1ccc(S(=O)(=O)N(CC(=O)N2CCN(c3ccccc3)CC2)c2ccccc2)cc1	i	i	i	i	i	nt	nt
COc1ccc(NC(=O)CCCn2c(=O)[nH]c3ccccc3c2=O)cc1	i	i	i	i	i	i	i
CN1CCN(S(=O)(=O)c2cc([N+](=O)[O-])ccc2N/N=C/c2ccc(Cl)cc2)CC1	i	98.1	i	i	i	i	i
Cn1ccc(C(=O)OCC(=O)Nc2cccc3ccccc23)n1	i	59	i	i	i	i	i
CCOc1ccc(C(=O)Nc2cc3c(cc2N2CCCC2)n(CC)c(=O)n3CC)cc1OCC	i	i	i	i	i	i	i
c1ccn2cc(CSc3nnc4ccccn34)nc2c1	i	i	i	i	i	nt	nt
C[C@H](O)[C@@H]1CN2CCc3c([nH]c4c(-c5ccc6c(c5)OCO6)cccc34)[C@@H]2C[C@@H]1N(C)C(=O)NC1CCCCC1	nt	nt	i	nt	i	nt	nt
C=CCNC(=O)NC(=O)c1csc([N+](=O)[O-])c1	i	i	i	i	i	nt	nt
C=CCN1[C@H](C#N)[C@@H](c2ccc(C#Cc3ccccc3OC)cc2)[C@H]1CO	nt	nt	i	nt	i	nt	nt
Cn1nc(C(=O)N2CCN(c3ccc(Cl)cc3)CC2)c2c1-c1ccccc1S(=O)(=O)C2	i	55	i	i	i	i	i
CC(NC(=O)c1cc(S(=O)(=O)N2CCOCC2)ccc1N1CCCC1)c1ccc(Cl)c(Cl)c1 (stereo not given)	i	i	i	i	i	i	i
COc1ccc(OC)c(NC(=O)Nc2cnccn2)c1	i	56.0	i	i	i	i	i
CCn1cc(/C=N\NC(=O)c2c[nH]c3ccccc23)c(C)n1	i	i	i	i	i	nt	nt
Cc1ccc(N2CN=C(c3ccccc3)NC2=S)cc1	i	i	i	i	i	nt	nt
CC(=O)N1CCc2cc(S(=O)(=O)NCc3ccc(C)cc3)ccc21	i	i	i	i	i	nt	nt
CN(Cc1ccco1)S(=O)(=O)c1ccc2c(c1)CCN2C(=O)CC(C)(C)C	nt	nt	i	nt	i	nt	nt
COc1ccc(/C=N\N=C2/SC(CC(=O)O)C(=O)N2c2ccc(O)cc2)cc1 (stereo not given)	i	56	i	i	i	i	i
COc1ccc(C(CNC(=O)C(=O)NC2CCCC2)N2CCN(C)CC2)cc1 (stereo not given)	i	i	i	nt	i	nt	nt
CCn1cc(C(=O)Nc2ccc(C)c([N+](=O)[O-])c2)cn1	i	57.1	i	i	i	i	i
O=C(NNS(=O)(=O)c1ccccc1[N+](=O)[O-])c1cccc(Cl)c1	i	i	i	i	i	nt	nt
SMILES	CAL PDZ FP-1	Arr AP2 block	Tn7 DDE FP	CAL PDZ FP-2	DDE Tn6 FP inh	Arr-AP2 CP1	GST GSH counter
CCOc1ccc(C(=O)NCC(=O)NNC(=O)C2COc3ccccc3O2)cc1OCC (stereo not given)	i	65	i	i	i	i	i
O=C(O)/C=C\C(=O)Nc1ccc(OC(F)F)cc1	i	54.4	i	i	i	i	i
COc1ccc(NC(=O)CCC(=O)N(Cc2ccc(OC)c(OC)c2)c2nccs2)c(OC)c1	i	56	i	i	i	i	i
O=C(N/N=C/c1cccc([N+](=O)[O-])c1)c1cccc(Br)c1	i	104.3	i	i	i	i	60.3
COc1ccc(-n2c(Cc3cccs3)nnc2SCC(=O)Nc2ccc(OCc3ccccc3)cc2)cc1	nt	nt	i	nt	i	nt	nt
CNc1ccc(C(=O)OCC(=O)NCc2ccc3c(c2)OCO3)cc1[N+](=O)[O-]	i	95.6	i	i	i	i	i
COc1ccc(NC(=O)CCCCn2c(=O)[nH]c3ccccc3c2=O)cc1	i	i	i	i	i	i	i
O=C1c2[nH]nc(-c3ccccc3)c2C(c2ccc(F)cc2)N1Cc1ccccc1 (stereo not given)	nt	nt	i	nt	i	nt	nt
C[C@H]1[C@H](NCc2cccnc2)CC[C@@]23CCCN2C(=O)CCC[C@@H]13	nt	nt	i	nt	i	nt	nt
CCC(C)[C@H](NC(=O)NCc1ccc(Cl)cc1)C(=O)O (stereo not given in full)	i	i	i	i	i	nt	nt
O=C(CC(=O)c1ccccc1)Nc1ccccc1C(F)(F)F	i	i	i	i	i	i	i
CCCc1cc(=O)[nH]c(SCC(=O)c2c[nH]c3ccccc23)n1	i	54.4	i	i	i	i	i
Cc1ccc(-c2cc3nc(-c4ccco4)cc(N4CCN(Cc5ccoc5)CC4)n3n2)cc1	nt	nt	i	nt	i	nt	nt
COc1cc(C2C(=O)c3ccccc3C2=O)ccc1O	i	i	i	i	i	nt	nt
Cc1cc(C)c(NC(=O)CSc2nnc(SCC(=O)Nc3c(C)cc(C)cc3C)n2N)c(C)c1	i	91	i	i	i	i	i
CCOc1ccc2nc(NC(=O)CS(=O)(=O)c3ccccc3)sc2c1	i	80.9	i	i	i	i	i
CC(OC(=O)c1ccc(Cl)nc1)C(=O)NCc1ccc2c(c1)OCO2 (stereo not given)	i	61.3	i	i	i	i	i
CC1CC(C)CN(CCCNC(=O)c2cc3c(=O)[nH]c4ccccc4c3n2C)C1 (stereo not given)	i	60.3	i	nt	i	i	i
Nc1nn(-c2ccccc2)c(N)c1N=Nc1ccccc1F	i	56.2	i	i	i	i	i
O=C(COC(=O)CCN1C(=O)c2ccccc2C1=O)Nc1ccc(S(=O)(=O)N2CCCC2)cc1	i	i	i	i	i	nt	nt
CCC(NC(=O)c1cccc2c1C(=O)N(Cc1cccnc1)C2)c1ccccc1 (stereo not given)	nt	nt	i	nt	i	nt	nt
COC(=O)[C@H](C(C)C)N1Cc2nnn(Cc3ccc(C)cc3)c2-c2cc(F)ccc2S1(=O)=O	nt	nt	i	nt	i	nt	nt
COc1ccc(NC(=O)C2CCCN(S(=O)(=O)c3c(C)[nH]c(=O)[nH]c3=O)C2)cc1OC (stereo not given)	i	60	i	i	i	i	i
O=C(CN1c2ccccc2S(=O)(=O)c2ccccc21)NCc1ccc(F)cc1	i	i	i	i	i	nt	nt
CCCC1CCC2(CC1)CCC2OC(=S)NCc1cccc(OC)c1 (stereo not given)	nt	nt	i	nt	i	nt	nt
CN(CCOc1ccc(Cl)cc1)C(=O)c1cc(S(=O)(=O)N2CCOCC2)ccc1N1CCCC1	i	i	i	nt	i	i	i
